Results: ChEMBL document CHEMBL4033606, “Ulapualides C-E Isolated from a Hawaiian Hexabranchus sanguineus Egg Mass” (J Nat Prod, 2017)
Activity calls are given as the source filed them. The calls are words filed in the database; no cut-off is given here.

Tests used:
A549 = test: Cytotoxicity against human A549 cells incubated for 72 hrs by CyQuant NF cell proliferation assay; type: functional, cell-based; settings: A549, 72 h
Method in brief: (§1)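 Cells seeded at 4,000 per well and treated 20 h later with serially diluted compounds for 72 h at 37 °C, 5% CO2. Medium containing penicillin 100 U/mL and streptomycin 100 μg/mL. Medium then replaced with CyQuant NF dye-binding solution for 60 min at 37 °C and fluorescence read on a plate reader. Triplicates in two independent trials. IC50 reported. In the second trial, sample concentration was set by colorimetry against a standard curve.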

DU-145 = test: Cytotoxicity against human DU145 cells incubated for 72 hrs by CyQuant NF cell proliferation assay; type: functional, cell-based; settings: DU-145, 72 h; method in brief: as §1
MDA-MB-231 = test: Cytotoxicity against human MDA-MB-231 cells incubated for 72 hrs by CyQuant NF cell proliferation assay; type: functional, cell-based; settings: MDA-MB-231, 72 h; method in brief: as §1
[1] = target: Beta-secretase 1 (Homo sapiens) (UniProt P56817); test: Inhibition of BACE1 (unknown origin) up to 30 uM
Beta-secretase 1 (Homo sapiens), sequence (P56817 whole entry): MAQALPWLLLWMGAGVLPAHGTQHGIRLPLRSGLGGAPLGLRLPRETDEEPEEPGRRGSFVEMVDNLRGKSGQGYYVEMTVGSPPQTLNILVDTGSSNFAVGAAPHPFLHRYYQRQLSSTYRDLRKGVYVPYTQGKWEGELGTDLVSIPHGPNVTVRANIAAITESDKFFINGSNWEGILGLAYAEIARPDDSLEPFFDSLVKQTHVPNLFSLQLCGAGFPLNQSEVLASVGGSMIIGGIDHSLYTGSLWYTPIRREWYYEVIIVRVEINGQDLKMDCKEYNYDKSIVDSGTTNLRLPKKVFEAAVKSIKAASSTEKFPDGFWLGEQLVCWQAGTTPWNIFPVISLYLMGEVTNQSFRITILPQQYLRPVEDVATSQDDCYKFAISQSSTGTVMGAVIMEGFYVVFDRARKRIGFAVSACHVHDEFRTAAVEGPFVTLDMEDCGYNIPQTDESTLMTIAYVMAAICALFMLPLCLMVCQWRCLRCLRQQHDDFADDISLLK

Structure (SMILES): COC(CC1OC(=O)CC(O)CCCC(=O)CC(C)c2coc(n2)-c2coc(n2)-c2coc(n2)/C=C/CC(OC)C1C)C(C)CCC(O)C(C)C(OC(C)=O)C(C)/C=C/N(C)C=O (stereo unspecified)
- IC50 (A549): 600 to 680 nM
- IC50 (DU-145): 760 to 850 nM
- IC50 (MDA-MB-231): 580 to 760 nM

Structure (SMILES): CO[C@H]1C/C=C/c2nc(co2)-c2nc(co2)-c2nc(co2)[C@@H](C)CC(=O)CCC[C@H](O)CC(=O)O[C@@H](C[C@H](OC)[C@@H](C)CCC(=O)[C@H](C)[C@H](OC(C)=O)[C@H](C)/C=C/N(C)C=O)[C@@H]1C
- IC50 (A549): 280 to 290 nM
- IC50 (DU-145): 250 to 260 nM
- inhibition [1]: inactive
- IC50 (MDA-MB-231): 230 to 250 nM

Structure (SMILES): COCC(OC)C(=O)OC(CCC(C)C(CC1OC(=O)CC(O)CCCC(=O)CC(C)c2coc(n2)-c2coc(n2)-c2coc(n2)/C=C/CC(OC)C1C)OC)C(C)C(OC(C)=O)C(C)/C=C/N(C)C=O (stereo unspecified)
- IC50 (A549): 260 to 330 nM
- IC50 (DU-145): 280 to 340 nM
- inhibition [1]: inactive
- IC50 (MDA-MB-231): 290 nM
